Experimental data from ChEMBL document CHEMBL4513216, “Probing the Open Global Health Chemical Diversity Library for Multistage-Active Starting Points for Next-Generation Antimalarials” (ACS Infect Dis, 2020).

Assay: Toxicity liver stage against HepG2, at 10uM
Format: cell-based
Parameters: test concentration 10 uM, cell line HepG2-A16-CD81EGFP
Conditions: human, HepG2-A16-CD81EGFP cells; read-out: INHIBITION
In short: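 Uninfected HepG2-A16-CD81EGFP cells, 3 × 10^3 per well, 1536-well, plated on prespotted compound at 10 μM final, parasite-free screening media added to match infected plates; puromycin 10 μM positive, DMSO 0.5% negative; run in parallel with 48 h PbLuc assay at 37 °C, 5% CO2; viability by CellTiter-Glo luminescence, normalized to controls.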

Row | SMILES | cytotoxicity at 10 µM [%]
1 | COCc1cc(CC2(NCc3ccccc3Cl)COC2)no1 | -9.09
2 | O=C(NC1(c2nc(C3CC3)no2)CCCCC1)c1cccnc1O | -8.92
3 | O=C(NCc1cccs1)NCC(O)c1ccoc1 (stereo unspecified) | -11.9
4 | CC(C)COCC1CN(Cc2ccsc2)Cc2ncn(C)c21 (stereo unspecified) | 6.61
5 | O=c1cc2c(nn1CN1CCN(c3ccccc3)CC1)CCC2 | 7.13
6 | CC(C)CC1SCC(=O)Nc2c1cnn2C(C)C (stereo unspecified) | 1.11
7 | O=C(CSC1=NS(=O)(=O)c2cc(F)ccc2N1)Nc1cccc(Cl)c1 | 3.92
8 | Cc1cc(S(=O)(=O)N2CCC(S(C)(=O)=O)CC2)ccc1F | 6.25
9 | Cc1cc2nc(SCC(=O)N3CCCC3)n(-c3ccccc3)c(=O)c2[nH]1 | -6.34
10 | O=C1N(Cc2cccnc2)CCC12CCCNC2 (stereo unspecified) | 3.52
11 | CCOCCNS(=O)(=O)c1cc(C)c2nc(O)cc(C)c2c1 | -4.77
12 | O=C(c1cnccn1)N1CCCC(C2=Nc3ccccc3S(=O)(=O)N2)C1 (stereo unspecified) | -0.055
13 | Cc1cc2ncc(CN(C)C)c(C3CCN(C)CC3)n2n1 | -1.19
14 | CNc1cccc(CC2COCCN(C(=O)c3cncs3)C2)n1 (stereo unspecified) | 6.42
15 | O=C1CO[C@H]2CCN(C(=O)c3ccc4c(c3)CCCC4)CC[C@@H]2N1 | 0.905
16 | CCN(Cc1ccccc1O)CC1(C)Cc2c(N)nc(N)nc2O1 (stereo unspecified) | 2.15
17 | CN(c1ccccc1)c1ccc(CC2CCCN(CCO)C2)nn1 (stereo unspecified) | -9.3
18 | COc1ccc(-c2nccc(C3CCCN3C)n2)cc1 (stereo unspecified) | 9.97
19 | Cc1cc(N(C)C)nc(C2(C)CCCN2C(=O)c2cnccn2)n1 (stereo unspecified) | -1.19
20 | CCOc1cccc(CNC(=O)C(C)(C)C#N)c1OC(F)F | -45.5
21 | CN1CCN(C2CCN(CC(O)c3ccccc3)CC2)C1=O (stereo unspecified) | 1.76
22 | CS(=O)(=O)NC(=O)c1ccn(-c2cccc(Br)c2)n1 | -3.64
23 | CCCOc1cc(CNC(=O)Nc2cccc(C(C)=O)c2)ccn1 | -1

Row | SMILES | cytotoxicity at 10 µM [%]
24 | Oc1c(F)cc(CNc2cccc(-c3nnc[nH]3)c2)cc1F | -44.2
25 | CCN1CCN(C2CCN(C(C(N)=O)c3ccc(F)cc3)CC2)C1=O (stereo unspecified) | -20
26 | CCOc1ccccc1C(=O)N1CCn2c(nnc2C(F)(F)F)C1 | -2.99
27 | CC(=O)N1CCCN(S(=O)(=O)c2cc3ccccc3o2)CC1 | 18.8
28 | COc1ccc(-c2cnc(CN3CCCC3Cn3cncn3)o2)cc1 (stereo unspecified) | 3.41
29 | CCN(C(c1ccc(OC)cc1)c1cccnc1)S(C)(=O)=O (stereo unspecified) | 9.62
30 | O=C(NCC(O)c1ccc(Cl)c(F)c1)NC1CC=CC1 (stereo unspecified) | -2.41
31 | CN(Cc1cccc(C#N)c1)Cn1nc(C(C)(C)C)ccc1=O | -1.64
32 | Cc1ccc(Br)c(S(=O)(=O)NCc2cnn(C)c2)c1 | 6.95
33 | CN(CCc1nccs1)C(=O)C1(C#N)CCCCC1 | 2.91
34 | O=S(=O)(NCc1cccnc1OC1CCCC1)N1CCOCC1 | 1.46
35 | CC(C)c1nc(S(=O)(=O)N2CCSc3ccccc32)c[nH]1 | 2.7
36 | CSC1(CNC(=O)NC(C)c2ccc(F)cc2)CCOCC1 (stereo unspecified) | 6.88
37 | N#Cc1cccc(OCCN2CCNC(=O)C2c2cccs2)c1 (stereo unspecified) | 6.76
38 | Clc1ccc(Cc2nc(CNCCn3cccn3)cs2)cc1 | -1.86
39 | Cc1cc(=O)n2nc(Oc3ccc(Cl)c(C)c3)sc2n1 | -19
40 | Cc1cc2n(n1)CC(CNC1CCN(Cc3ccccc3C)CC1)CN2 (stereo unspecified) | 3.69
41 | NC(=O)CN1CCCN(C(=O)c2ccn(-c3cccc(F)c3)n2)CC1 | 14.3
42 | O=C(Cc1ccccc1F)N1CCN(C(=O)c2ccoc2)CC1 | 1.16
43 | CCCN(CC(=O)NC)C(=O)c1ccc(-c2ccsc2)nc1C | -14.3
44 | N#CC1(C(=O)Nc2ccc(OC(F)F)cc2)CCCC1 | -11.1
45 | COc1cc(N2CCC3(CC2)CNC(=O)CO3)ncn1 | 2.57
46 | Cn1cc(C(=O)N2CCO[C@@H]3CN(C4CCC4)C[C@@H]3C2)cn1 | 8.55

Row | SMILES | cytotoxicity at 10 µM [%]
47 | CCS(=O)(=O)N1CCN(C)c2ncccc2C1 | 2.88
48 | c1csc(CNCC2COCc3c(-c4ccsc4)nnn3C2)n1 (stereo unspecified) | -113
49 | CC(C)C(=O)N1CCOC2(COCCN(c3ncccn3)C2)C1 (stereo unspecified) | -114
50 | CC(=O)N1CCC2(CCN(C(=O)c3ccc(C)c(C(F)(F)F)c3)CC2)C1 | 3.73
51 | CCc1ncc(-c2nccn2-c2cccc(CC(=O)O)c2)cn1 | 10.2
52 | CN1CC2(CCCN(C(=O)Cc3cccc(O)c3)C2)OC1=O (stereo unspecified) | 4.61
53 | COC[C@@]12CC[C@@H](N3CCOCC3)C[C@H]1CCN(c1ccc(Cl)cn1)C2 | -5.14
54 | CCNc1ccnc(N2Cc3cnc(CC(C)C)nc3C2)n1 | 10.4
55 | CCSc1ccc(C(=O)N2CCC3(CC2)[C@H](O)C[C@@H]3O)s1 | 1.34
56 | CC(C)CC(O)C1CCN(C(=O)c2coc(CN3CCOCC3)c2)CC1 (stereo unspecified) | -7.27
57 | CS(=O)(=O)c1cnc(C2CCCC2)nc1C1CCCNC1 (stereo unspecified) | -6.35
58 | CSCC(=O)N1CCC(Oc2cccc(C)c2)CC1 | 1.98
59 | NC(=O)COc1ccc(CN2CC[C@@]3(O)CCCC[C@H]3C2)cc1Cl | -6.87
60 | CN(C)[C@@H]1C[C@@H](CO)N(C(=O)Nc2ccc(SC(F)(F)F)cc2)C1 | -0.187
61 | c1cc2c(cc1Cn1cc(C3CCCNC3)nn1)CCCO2 (stereo unspecified) | -5.24
62 | Cc1cc(NCCc2c(C)n[nH]c2C)nc(-c2cccnc2)n1 | -0.355
63 | COc1ccc(-n2nc(C(C)C)nc2COC(C)C)cc1 | 1.56
64 | COc1ccc(CNC2CCCc3nc(N(C)C)ncc32)c(OC)c1 (stereo unspecified) | 1.42
65 | c1ccc2c3c([nH]c2c1)CN(Cc1cc2n(n1)CCNC2)CC3 | 3.06
66 | CC1CCc2n[nH]c(C(=O)N3CCc4c(nc(N(C)C)[nH]c4=O)C3)c2C1 (stereo unspecified) | 21.4
67 | Cc1cc(NCCc2nnc(N)s2)nc(-c2cccnc2)n1 | -5.44
68 | CC(C)[C@@H](C)NC1CCN(c2ccc(-n3ccnc3)cc2)CC1 | 0.487
69 | CCOCCn1c(=O)[nH]c2cc(C(=O)N(C)Cc3cc(C)[nH]n3)ccc21 | -0.673

Row | SMILES | cytotoxicity at 10 µM [%]
70 | Cc1ccc(S(N)(=O)=O)cc1C(=O)N1CCc2c(ncnc2N(C)C)C1 | -2.71
71 | CCc1cc(N[C@H](C(N)=O)C(C)C)n2nc(C)c(C)c2n1 | 5.88
72 | CCCc1nc(C(=O)NC(COC)c2ccnn2C)cs1 (stereo unspecified) | -2.37
73 | Cn1ccnc1CN1CCC(c2nnc(Cn3cccn3)n2C)CC1 | 17.4
74 | CC(C)(NC(=O)C1CCN(C2CCCCC2)CC1)c1nnc(N)s1 | 6.17
75 | Cc1cncc(C(=O)N2CCCC(C(=O)CCc3ccccc3)C2)c1 (stereo unspecified) | -10.1
76 | COc1ccc(C(=O)N2CC[C@H](CO)[C@H](O)C2)c(C)c1 | -11.5
77 | CCCS(=O)(=O)NCC1CCOc2ccccc2C1 (stereo unspecified) | -6.92
78 | COc1ccc(Cl)cc1C(=O)N1CCOC2(CNCCOC2)C1 (stereo unspecified) | -9.73
79 | CN(C)[C@H]1CCCCN(C(=O)CCc2csc(N)n2)C1 | -7.59
80 | Cc1cccc(CN2CCN(Cc3ccccc3)CC(O)C2)n1 (stereo unspecified) | -8.42
81 | CC(c1cc(F)ccc1F)N(C)Cc1nc2c(cnn2C)c(=O)[nH]1 (stereo unspecified) | -7.8
82 | CC(=O)N1CCCN(C(=O)NCCNc2ccccn2)CC1 | -4.07
83 | c1ccc2oc(CN3CCCC(Cn4cncn4)C3)nc2c1 (stereo unspecified) | -7.3
84 | Cc1cnn(C2CCCN(C(=O)CCc3c(C)noc3C)C2)c1 (stereo unspecified) | -17.2
85 | CCS(=O)(=O)CCN1CCCC1c1noc(C)n1 (stereo unspecified) | -10.4
86 | CN1CCOC(CNCc2coc(-c3ccccc3Cl)n2)C1 (stereo unspecified) | -14.1
87 | O=C(NCc1cc[nH]n1)NCC(O)c1ccc(F)cc1 (stereo unspecified) | -12
88 | CN(C)c1cc(CNC(=O)c2ccc(Br)cc2F)ccn1 | -26
89 | Cc1nc(C)n(CC2CN(Cc3noc(C4CC4)n3)CCO2)n1 (stereo unspecified) | -8.15
90 | CCn1nc2c(cc1=O)CN(CCCN1CCCC1=O)CC2 | -13.9
91 | CN(Cc1nnc2n1CCC2)C(=O)c1ccc2c(c1)OCO2 | -18.2
92 | Cc1cc(C)n(CCC(=O)N2CCCC(c3cc(C(N)=O)[nH]n3)C2)n1 (stereo unspecified) | -29.3

Row | SMILES | cytotoxicity at 10 µM [%]
93 | Cc1occc1CNC(=O)NCCN(C)C1CCCC1 | -19.5
94 | CC(C(N)=O)S(=O)(=O)Cc1cc(Cl)c2c(c1)OCO2 (stereo unspecified) | -14.2
95 | COc1cc(C)nc(N2CCN(C(=O)c3ccc(Cl)o3)CC2)n1 | -3.22
96 | CN(Cc1cn2ccccc2n1)C1CCCN(c2cccnn2)C1 (stereo unspecified) | -9.78
97 | CN(C)c1ccc(C(=O)N2CCN(Cc3cscn3)CC2)cc1F | -11.7
98 | CCn1cc(-c2cncn2CCc2ccc3c(c2)OCCO3)cn1 | 18.7
99 | CC(=O)N1CCN(c2cncc(C3CCNCC3)n2)CC1 | 16.8
100 | CNC(=O)C1(N2CCC[C@H]2C(=O)NC2CC2)CCCCC1 | -1.69
101 | Cn1nccc1CN1CCOC(c2cccc(-c3cncnc3)n2)C1 (stereo unspecified) | 0.88
102 | CN1C(Cn2cccn2)C[C@@H]2CN(C(=O)c3cccc(C#N)c3)CC[C@@H]21 (stereo partly specified) | 3.1
103 | CCN(CC)Cc1cn2c(n1)CN(Cc1c(C)noc1C)CC2 | -0.0472
104 | Cc1cnccc1-c1cnn(CCNC(=O)c2cccnc2)c1C1CC1 | 4.34
105 | COc1ccc(CN2CCCn3nnc(COCC4CC4)c3C2)cc1 | -110
106 | CCOC1COC2(CCN(c3cccc(C)n3)CC2)C1 (stereo unspecified) | -2.16
107 | CNc1cc(C2CCCNC2)nc(C)n1 (stereo unspecified) | 8.37
108 | Cc1oncc1C(=O)N1CC[C@H]2[C@H](C[C@@H](CN3CCCC3)N2C)C1 | 0.286
109 | CN1CCO[C@@H]2CN(C(=O)NCc3ccccc3)CC[C@@H]2C1 | -104
110 | OCCN1CCC(F)(F)C2(CCN(c3cnccn3)C2)C1 (stereo unspecified) | 8.24
111 | CCS(=O)(=O)N1C[C@@H](OCc2ccccn2)[C@@H]2OCCC[C@@H]21 | -2.31
